Measured values as given in ChEMBL document CHEMBL1122858, “N-(1,3,4,6,7,12b-hexahydro-2H-benzo[b]furo[2,3-a]quinolizin -2-yl)-N- methyl-2-hydroxyethane-sulfonamide: a potent and selective alpha 2-adrenoceptor antagonist” (J Med Chem, 1985).

Assays:
Rattus norvegicus [1] = assay: Tested for reversal of clonidine-induced mydriasis in the rat administered intravenously; assay type: functional; conditions: iv
In short: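 In rats, clonidine-induced mydriasis from activation of central postsynaptic α2-adrenoceptors is established first. Test agents are then scored for reversing it, as a read-out of blood-brain barrier penetration and central α2 antagonism.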

Rattus norvegicus [2] = species on record: Rattus norvegicus; assay: Tested for antagonism of methoxamine in the field-stimulated rat vas deferens.; assay type: functional; conditions: read-out: pA2 (converted)
In short: (§1)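 Isolated, field-stimulated rat vas deferens. Clonidine probes presynaptic α2-adrenoceptors and methoxamine probes postsynaptic α1-adrenoceptors. pA2 and slope come from Schild plots using at least three antagonist concentrations and four tissues per concentration. Values are means ± SD.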

[3] = biological target: T1, Alpha-1A adrenergic receptor (Bos taurus, UniProt P18130); assay: Evaluated for its ability to displace [3H]prazosin from alpha-1-Adrenoceptor of calf cerebral cortex; assay type: tissue-based
T1 sequence (P18130 whole entry): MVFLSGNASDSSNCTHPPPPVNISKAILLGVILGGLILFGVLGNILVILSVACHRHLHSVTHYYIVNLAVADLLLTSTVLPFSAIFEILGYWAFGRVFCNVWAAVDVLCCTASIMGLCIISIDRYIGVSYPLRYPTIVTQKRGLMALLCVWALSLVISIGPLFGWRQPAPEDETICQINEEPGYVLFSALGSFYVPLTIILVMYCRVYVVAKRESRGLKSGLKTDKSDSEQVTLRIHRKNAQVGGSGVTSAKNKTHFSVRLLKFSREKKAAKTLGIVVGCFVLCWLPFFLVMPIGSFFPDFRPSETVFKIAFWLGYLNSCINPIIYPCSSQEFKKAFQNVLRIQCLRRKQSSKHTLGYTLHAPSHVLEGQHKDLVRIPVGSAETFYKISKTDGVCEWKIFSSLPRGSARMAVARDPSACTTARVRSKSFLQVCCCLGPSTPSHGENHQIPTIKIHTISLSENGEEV

[4] = biological target: T2, Alpha-2A adrenergic receptor (Bos taurus, UniProt Q28838); assay: Evaluated for its ability to displace [3H]clonidine from alpha-2 adrenergic receptor of calf cerebral cortex; assay type: tissue-based
T2 sequence (Q28838 whole entry): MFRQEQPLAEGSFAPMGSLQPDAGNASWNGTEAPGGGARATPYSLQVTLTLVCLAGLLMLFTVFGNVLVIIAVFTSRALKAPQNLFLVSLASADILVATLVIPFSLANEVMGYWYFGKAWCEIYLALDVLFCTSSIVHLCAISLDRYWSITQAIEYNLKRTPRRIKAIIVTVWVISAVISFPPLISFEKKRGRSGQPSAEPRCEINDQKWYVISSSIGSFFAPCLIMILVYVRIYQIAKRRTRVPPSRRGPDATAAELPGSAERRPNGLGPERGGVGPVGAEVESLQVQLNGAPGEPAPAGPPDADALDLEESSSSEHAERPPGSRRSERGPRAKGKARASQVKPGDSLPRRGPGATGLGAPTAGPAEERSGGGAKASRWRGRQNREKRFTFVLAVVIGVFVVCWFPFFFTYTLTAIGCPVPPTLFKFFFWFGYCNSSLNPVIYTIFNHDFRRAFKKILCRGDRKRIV

[5] = biological target: T3, Adrenergic receptor alpha-2 (Rattus norvegicus, UniProt P22086+P19328+P22909); assay: Evaluated for its ability to displace [3H]rauwolscine from alpha-2 adrenergic receptor of rat cerebral cortex; assay type: tissue-based
T3 sequence (P22086 whole entry): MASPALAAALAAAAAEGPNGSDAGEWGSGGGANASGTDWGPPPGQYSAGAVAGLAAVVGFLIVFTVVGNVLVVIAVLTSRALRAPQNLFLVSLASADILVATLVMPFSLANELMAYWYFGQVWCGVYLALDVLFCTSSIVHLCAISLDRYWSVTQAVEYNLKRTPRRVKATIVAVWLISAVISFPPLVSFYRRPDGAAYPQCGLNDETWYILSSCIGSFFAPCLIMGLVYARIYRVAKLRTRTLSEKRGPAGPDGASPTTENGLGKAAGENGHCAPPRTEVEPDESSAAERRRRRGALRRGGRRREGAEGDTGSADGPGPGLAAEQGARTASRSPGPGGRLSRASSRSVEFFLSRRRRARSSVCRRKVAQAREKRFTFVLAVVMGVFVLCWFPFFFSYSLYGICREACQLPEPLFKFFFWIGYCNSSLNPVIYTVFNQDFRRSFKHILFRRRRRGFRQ
T3 sequence (P19328 whole entry): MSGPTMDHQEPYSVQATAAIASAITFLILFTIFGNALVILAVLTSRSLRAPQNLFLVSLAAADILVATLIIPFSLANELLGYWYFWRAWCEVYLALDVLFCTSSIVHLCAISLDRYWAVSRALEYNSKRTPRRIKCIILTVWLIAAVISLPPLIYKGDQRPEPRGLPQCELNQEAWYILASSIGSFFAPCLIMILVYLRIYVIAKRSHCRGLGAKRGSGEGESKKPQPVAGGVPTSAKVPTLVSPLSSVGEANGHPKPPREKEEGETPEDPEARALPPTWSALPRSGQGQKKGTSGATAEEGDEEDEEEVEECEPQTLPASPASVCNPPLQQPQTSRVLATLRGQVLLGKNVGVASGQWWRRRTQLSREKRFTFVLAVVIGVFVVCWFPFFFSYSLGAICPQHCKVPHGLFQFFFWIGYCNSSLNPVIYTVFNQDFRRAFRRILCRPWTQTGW
T3 sequence (P22909 whole entry): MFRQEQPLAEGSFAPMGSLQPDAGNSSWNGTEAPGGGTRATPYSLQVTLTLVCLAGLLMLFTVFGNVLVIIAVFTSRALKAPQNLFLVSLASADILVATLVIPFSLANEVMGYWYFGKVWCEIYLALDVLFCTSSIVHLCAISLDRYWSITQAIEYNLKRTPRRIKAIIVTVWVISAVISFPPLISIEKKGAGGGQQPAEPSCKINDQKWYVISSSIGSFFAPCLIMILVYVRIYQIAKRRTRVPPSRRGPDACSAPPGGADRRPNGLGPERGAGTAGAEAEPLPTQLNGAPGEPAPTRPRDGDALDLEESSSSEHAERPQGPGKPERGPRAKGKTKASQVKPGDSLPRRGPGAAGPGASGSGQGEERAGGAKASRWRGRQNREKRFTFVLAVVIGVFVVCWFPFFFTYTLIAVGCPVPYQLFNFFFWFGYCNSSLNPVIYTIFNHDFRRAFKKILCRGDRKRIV

Rattus norvegicus [6] = species on record: Rattus norvegicus; assay: Tested for antagonism of clonidine in the field-stimulated rat vas deferens.; assay type: functional; conditions: read-out: pA2 (converted); in short: as §1

Row | Compound | ED50 (Rattus norvegicus [1]) [mg/kg] | Kb (Rattus norvegicus [2]) [µM] | Ki [3] [µM] | Ki [4] [µM] | Ki [5] [µM] | Kb (Rattus norvegicus [6]) [µM]
1 | CN(C1CCN2CCc3c(oc4ccccc34)C2C1)S(=O)(=O)CCO (stereo unspecified) | 0.0435 | 0.102 | 0.21 | 0.00136 | 0.0016 | 0.0017
2 | CN([C@H]1CCN2CCc3c(oc4ccccc34)[C@H]2C1)S(=O)(=O)CCO | 5.41 | 2.51 | 8 | 0.1 | 0.19 | 0.0398
3 | COC(=O)[C@@H]1[C@H]2C[C@H]3c4[nH]c5ccccc5c4CCN3C[C@@H]2CC[C@@H]1O [YOHIMBINE] | 1.04 | 0.302 |  |  |  | 0.0224
4 | CN([C@@H]1CCN2CCc3c(oc4ccccc34)[C@@H]2C1)S(=O)(=O)CCO | 0.0346 | 0.0347 | 0.11 | 0.00077 | 0.0011 | 0.000794
